From ChEMBL document CHEMBL1139690, “Comparison between two classes of selective EP(3) antagonists and their biological activities” (Bioorg Med Chem Lett, 2006)

The molecules below were run against T1, Prostaglandin E2 receptor EP3 subtype (Homo sapiens, UniProt P43115) (assay: Binding affinity to EP3 receptor in presence of HSA). Conditions: not given.
T1 sequence (P43115 whole entry): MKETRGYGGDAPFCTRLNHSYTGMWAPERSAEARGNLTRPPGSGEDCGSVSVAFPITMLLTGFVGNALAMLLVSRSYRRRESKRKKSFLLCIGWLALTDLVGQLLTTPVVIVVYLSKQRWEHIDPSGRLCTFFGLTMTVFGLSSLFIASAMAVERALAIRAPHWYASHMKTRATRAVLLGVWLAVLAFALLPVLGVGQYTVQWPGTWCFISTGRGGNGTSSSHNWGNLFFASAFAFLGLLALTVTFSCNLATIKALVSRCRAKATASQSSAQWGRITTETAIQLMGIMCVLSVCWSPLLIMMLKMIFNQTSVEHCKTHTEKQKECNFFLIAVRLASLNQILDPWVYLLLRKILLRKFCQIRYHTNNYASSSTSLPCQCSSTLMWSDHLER
With `COc1ccc(Br)cc1S(=O)(=O)NC(=O)/C=C/c1ccccc1Cc1ccc2cc(OCc3ccccc3)ccc2c1` the Ki was 0.7 nM (antagonist).
For `O=C(/C=C/c1ccccc1Cc1ccc2cc(OCc3ccccc3)ccc2c1)NS(=O)(=O)c1cccs1`, the Ki was 2.4 nM (antagonist).

What follows are molecules tested against Prostaglandin E2 receptor EP2 subtype (Homo sapiens, UniProt P43116) (assay: Binding affinity to EP2 receptor). Conditions: not given.
Sequence of Prostaglandin E2 receptor EP2 subtype (P43116 whole entry): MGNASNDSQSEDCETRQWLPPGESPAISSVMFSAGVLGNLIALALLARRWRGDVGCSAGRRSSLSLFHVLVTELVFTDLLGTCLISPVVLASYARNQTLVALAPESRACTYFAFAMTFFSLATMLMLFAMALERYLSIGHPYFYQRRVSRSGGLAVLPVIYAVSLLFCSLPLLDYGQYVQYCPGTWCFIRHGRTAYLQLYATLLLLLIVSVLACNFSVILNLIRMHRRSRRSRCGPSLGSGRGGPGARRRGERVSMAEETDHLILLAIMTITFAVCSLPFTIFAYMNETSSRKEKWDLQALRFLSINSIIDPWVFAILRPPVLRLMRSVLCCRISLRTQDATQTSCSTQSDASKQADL
`Cc1ccc(OCc2ccccc2)c(CCCc2ccccc2CCC(=O)O)c1` was tested, and the Ki was 940 nM (antagonist).
With `COc1ccc(/C=C/Cc2ccccc2/C=C/C(=O)NS(=O)(=O)c2cccs2)cc1` the Ki was 6500 nM (antagonist).
In the case of `O=C(/C=C/c1ccccc1/C=C/Cc1ccccc1)NS(=O)(=O)c1cccs1`, the Ki is reported as 8000 nM (antagonist).
In the case of `COc1ccc(Br)cc1S(=O)(=O)NC(=O)/C=C/c1ccccc1Cc1ccc2cc(OCc3ccccc3)ccc2c1`, the Ki is reported as > 100000 nM.
With `O=C(/C=C/c1ccccc1Cc1ccc2cc(OCc3ccccc3)ccc2c1)NS(=O)(=O)c1cccs1` the Ki was 8000 nM (antagonist).

Each molecule was assayed against T2, Prostaglandin D2 receptor (Homo sapiens, UniProt Q13258) (assay: Binding affinity to DP receptor). Conditions: not given.
T2 sequence (Q13258 whole entry): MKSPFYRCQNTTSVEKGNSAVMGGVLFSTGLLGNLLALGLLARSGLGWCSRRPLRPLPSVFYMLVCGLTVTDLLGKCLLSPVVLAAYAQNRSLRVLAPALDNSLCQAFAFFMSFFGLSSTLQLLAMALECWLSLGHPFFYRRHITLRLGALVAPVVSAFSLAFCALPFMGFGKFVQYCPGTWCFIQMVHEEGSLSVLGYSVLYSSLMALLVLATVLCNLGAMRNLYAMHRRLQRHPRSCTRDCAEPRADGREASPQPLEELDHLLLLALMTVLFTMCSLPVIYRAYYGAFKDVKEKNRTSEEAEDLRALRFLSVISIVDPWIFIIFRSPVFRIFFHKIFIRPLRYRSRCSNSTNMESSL
With `COc1ccc(Br)cc1S(=O)(=O)NC(=O)/C=C/c1ccccc1Cc1ccc2cc(OCc3ccccc3)ccc2c1` the Ki was > 500 nM.

The molecules below were run against T3, Thromboxane A2 receptor (Homo sapiens, UniProt P21731) (assay: Binding affinity to TP receptor). Conditions: not given.
T3 sequence (P21731 whole entry): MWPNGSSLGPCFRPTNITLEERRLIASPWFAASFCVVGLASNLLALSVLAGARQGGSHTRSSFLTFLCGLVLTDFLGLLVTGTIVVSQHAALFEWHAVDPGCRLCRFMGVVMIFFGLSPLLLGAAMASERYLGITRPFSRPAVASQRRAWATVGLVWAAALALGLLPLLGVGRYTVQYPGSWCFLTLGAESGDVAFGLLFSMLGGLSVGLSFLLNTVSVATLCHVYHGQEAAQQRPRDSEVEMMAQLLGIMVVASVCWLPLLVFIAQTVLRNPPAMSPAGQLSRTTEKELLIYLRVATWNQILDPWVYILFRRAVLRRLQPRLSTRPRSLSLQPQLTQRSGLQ
In the case of `COc1ccc(Br)cc1S(=O)(=O)NC(=O)/C=C/c1ccccc1Cc1ccc2cc(OCc3ccccc3)ccc2c1`, the Ki is reported as > 500 nM.

Each molecule was assayed against Prostaglandin F2-alpha receptor (Homo sapiens, UniProt P43088) (assay: Binding affinity to FP receptor). Conditions: not given.
Sequence of Prostaglandin F2-alpha receptor (P43088 whole entry): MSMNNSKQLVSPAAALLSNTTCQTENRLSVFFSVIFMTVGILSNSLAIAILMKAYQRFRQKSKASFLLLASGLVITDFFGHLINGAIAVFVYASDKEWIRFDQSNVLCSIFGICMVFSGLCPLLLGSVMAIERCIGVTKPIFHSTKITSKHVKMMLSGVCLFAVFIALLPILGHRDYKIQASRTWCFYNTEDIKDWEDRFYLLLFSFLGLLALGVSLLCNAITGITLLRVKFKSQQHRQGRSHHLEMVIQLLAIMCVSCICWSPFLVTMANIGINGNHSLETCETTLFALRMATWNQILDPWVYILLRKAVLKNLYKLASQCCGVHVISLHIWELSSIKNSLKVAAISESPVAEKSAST
For `COc1ccc(Br)cc1S(=O)(=O)NC(=O)/C=C/c1ccccc1Cc1ccc2cc(OCc3ccccc3)ccc2c1`, the Ki was > 500 nM.

These molecules were tested against T4, Prostaglandin E2 receptor EP1 subtype (Homo sapiens, UniProt P34995) (assay: Binding affinity to EP1 receptor). Conditions: not given.
T4 sequence (P34995 whole entry): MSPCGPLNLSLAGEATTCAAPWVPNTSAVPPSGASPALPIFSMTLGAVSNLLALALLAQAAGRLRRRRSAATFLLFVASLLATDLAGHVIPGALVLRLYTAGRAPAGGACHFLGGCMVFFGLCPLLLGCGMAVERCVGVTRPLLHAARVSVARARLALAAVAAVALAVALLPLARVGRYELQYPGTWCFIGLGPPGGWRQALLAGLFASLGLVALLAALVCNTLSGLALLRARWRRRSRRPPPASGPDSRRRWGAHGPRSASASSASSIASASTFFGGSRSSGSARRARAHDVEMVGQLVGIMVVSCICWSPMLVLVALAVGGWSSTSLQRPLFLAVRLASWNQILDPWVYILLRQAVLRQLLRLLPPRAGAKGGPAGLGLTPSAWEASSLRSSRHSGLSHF
`Cc1ccc(OCc2ccccc2)c(CCCc2ccccc2CCC(=O)O)c1` gave a Ki of 23000 nM.
For `COc1ccc(/C=C/Cc2ccccc2/C=C/C(=O)NS(=O)(=O)c2cccs2)cc1`, the Ki was 2600 nM (antagonist).
`O=C(/C=C/c1ccccc1/C=C/Cc1ccccc1)NS(=O)(=O)c1cccs1` was tested, and the Ki was 8500 nM (antagonist).
In the case of `COc1ccc(Br)cc1S(=O)(=O)NC(=O)/C=C/c1ccccc1Cc1ccc2cc(OCc3ccccc3)ccc2c1`, the Ki is reported as > 100000 nM.
With `O=C(/C=C/c1ccccc1Cc1ccc2cc(OCc3ccccc3)ccc2c1)NS(=O)(=O)c1cccs1` the Ki was 3200 nM (antagonist).

What follows are molecules tested against Prostacyclin receptor (Homo sapiens, UniProt P43119) (assay: Binding affinity to IP receptor). Conditions: not given.
Sequence of Prostacyclin receptor (P43119 whole entry): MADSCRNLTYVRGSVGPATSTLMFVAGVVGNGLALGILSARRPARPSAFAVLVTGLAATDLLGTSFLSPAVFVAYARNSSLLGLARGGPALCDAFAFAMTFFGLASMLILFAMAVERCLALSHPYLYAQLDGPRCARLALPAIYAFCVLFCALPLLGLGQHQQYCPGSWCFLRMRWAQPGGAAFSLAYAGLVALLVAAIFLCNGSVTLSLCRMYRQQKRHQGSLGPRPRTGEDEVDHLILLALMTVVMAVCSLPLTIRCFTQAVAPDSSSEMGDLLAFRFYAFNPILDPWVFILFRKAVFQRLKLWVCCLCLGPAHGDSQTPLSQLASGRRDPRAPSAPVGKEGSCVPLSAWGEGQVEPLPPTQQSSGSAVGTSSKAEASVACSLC
For `COc1ccc(Br)cc1S(=O)(=O)NC(=O)/C=C/c1ccccc1Cc1ccc2cc(OCc3ccccc3)ccc2c1`, the Ki was > 500 nM.

Each molecule was assayed against T1, Prostaglandin E2 receptor EP3 subtype (assay: Binding affinity to EP3 receptor). Conditions: not given.
In the case of `Cc1ccc(OCc2ccccc2)c(CCCc2ccccc2CCC(=O)O)c1`, the Ki is reported as 65 nM (antagonist).
`COc1ccc(/C=C/Cc2ccccc2/C=C/C(=O)NS(=O)(=O)c2cccs2)cc1` was tested, and the Ki was 2.4 nM (antagonist).
In the case of `O=C(/C=C/c1ccccc1/C=C/Cc1ccccc1)NS(=O)(=O)c1cccs1`, the Ki is reported as 5 nM (antagonist).
With `COc1ccc(Br)cc1S(=O)(=O)NC(=O)/C=C/c1ccccc1Cc1ccc2cc(OCc3ccccc3)ccc2c1` the Ki was 0.9 nM (antagonist).
For `O=C(/C=C/c1ccccc1Cc1ccc2cc(OCc3ccccc3)ccc2c1)NS(=O)(=O)c1cccs1`, the Ki was 0.6 nM (antagonist).

These molecules were tested against Prostaglandin E2 receptor EP4 subtype (Homo sapiens, UniProt P35408) (assay: Binding affinity to EP4 receptor). Conditions: not given.
Sequence of Prostaglandin E2 receptor EP4 subtype (P35408 whole entry): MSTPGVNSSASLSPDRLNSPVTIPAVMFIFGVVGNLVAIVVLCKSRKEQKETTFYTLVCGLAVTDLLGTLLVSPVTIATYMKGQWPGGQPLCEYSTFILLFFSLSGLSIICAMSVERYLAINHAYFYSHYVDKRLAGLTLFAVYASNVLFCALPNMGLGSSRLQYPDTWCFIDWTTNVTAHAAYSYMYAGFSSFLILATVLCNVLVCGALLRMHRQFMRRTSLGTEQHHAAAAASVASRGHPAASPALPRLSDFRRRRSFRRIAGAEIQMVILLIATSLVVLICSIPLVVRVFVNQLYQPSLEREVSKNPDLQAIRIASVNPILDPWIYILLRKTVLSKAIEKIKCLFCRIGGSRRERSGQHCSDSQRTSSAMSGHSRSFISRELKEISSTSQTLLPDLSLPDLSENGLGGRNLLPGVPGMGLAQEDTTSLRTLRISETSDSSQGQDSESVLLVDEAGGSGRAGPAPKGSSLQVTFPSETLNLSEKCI
For `Cc1ccc(OCc2ccccc2)c(CCCc2ccccc2CCC(=O)O)c1`, the Ki was 440 nM (antagonist).
With `COc1ccc(/C=C/Cc2ccccc2/C=C/C(=O)NS(=O)(=O)c2cccs2)cc1` the Ki was 1000 nM (antagonist).
For `O=C(/C=C/c1ccccc1/C=C/Cc1ccccc1)NS(=O)(=O)c1cccs1`, the Ki was 1500 nM (antagonist).
With `COc1ccc(Br)cc1S(=O)(=O)NC(=O)/C=C/c1ccccc1Cc1ccc2cc(OCc3ccccc3)ccc2c1` the Ki was 8000 nM (antagonist).
With `O=C(/C=C/c1ccccc1Cc1ccc2cc(OCc3ccccc3)ccc2c1)NS(=O)(=O)c1cccs1` the Ki was 1100 nM (antagonist).

What follows are molecules tested on Rattus norvegicus (assay: Effect on carrageenan-induced paw hyperalgesia in po dosed rat). Conditions: not given.
Assay type: functional
For `COc1ccc(Br)cc1S(=O)(=O)NC(=O)/C=C/c1ccccc1Cc1ccc2cc(OCc3ccccc3)ccc2c1`, the ED50 was > 30 mg/kg.

These molecules were tested against T5, Prostaglandin E2 receptor EP3 subtype (Homo sapiens) (UniProt P43115) (assay: Antagonistic activity at EP3 receptor assessed as inhibition of cAMP production in HEK EBNA cells). Conditions: HEK293-EBNA, filed as antagonist.
T5 sequence (whole entry): T1 sequence (P43115 whole entry)
Assay type: functional, cell-based
Molecule `COc1ccc(Br)cc1S(=O)(=O)NC(=O)/C=C/c1ccccc1Cc1ccc2cc(OCc3ccccc3)ccc2c1` has a Kb of 0.7 nM.

Each molecule was assayed on Rattus norvegicus (assay: Concentration in carrageenan-induced hyperalgesic rat at 10 mg/kg, po, 1 hr postdose). Conditions: not given.
Assay type: functional
Procedure, shortened: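 Young 100 g rats from the hyperalgesia model given 10 mg/kg po in 0.5% methocel as sodium salts; plasma concentration measured 1 h post-dosing, at the time hyperalgesia was assessed.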
For `COc1ccc(Br)cc1S(=O)(=O)NC(=O)/C=C/c1ccccc1Cc1ccc2cc(OCc3ccccc3)ccc2c1`, the Activity was 8 µM.
